Key:
[1] = molecular target: T1, Polyunsaturated fatty acid 5-lipoxygenase (Rattus norvegicus, UniProt P12527); assay: Inhibitory activity against the production of leukotriene B4 (LTB4) in glycogen-induced peritoneal cells of rat; assay type: functional
T1 sequence (P12527 whole entry): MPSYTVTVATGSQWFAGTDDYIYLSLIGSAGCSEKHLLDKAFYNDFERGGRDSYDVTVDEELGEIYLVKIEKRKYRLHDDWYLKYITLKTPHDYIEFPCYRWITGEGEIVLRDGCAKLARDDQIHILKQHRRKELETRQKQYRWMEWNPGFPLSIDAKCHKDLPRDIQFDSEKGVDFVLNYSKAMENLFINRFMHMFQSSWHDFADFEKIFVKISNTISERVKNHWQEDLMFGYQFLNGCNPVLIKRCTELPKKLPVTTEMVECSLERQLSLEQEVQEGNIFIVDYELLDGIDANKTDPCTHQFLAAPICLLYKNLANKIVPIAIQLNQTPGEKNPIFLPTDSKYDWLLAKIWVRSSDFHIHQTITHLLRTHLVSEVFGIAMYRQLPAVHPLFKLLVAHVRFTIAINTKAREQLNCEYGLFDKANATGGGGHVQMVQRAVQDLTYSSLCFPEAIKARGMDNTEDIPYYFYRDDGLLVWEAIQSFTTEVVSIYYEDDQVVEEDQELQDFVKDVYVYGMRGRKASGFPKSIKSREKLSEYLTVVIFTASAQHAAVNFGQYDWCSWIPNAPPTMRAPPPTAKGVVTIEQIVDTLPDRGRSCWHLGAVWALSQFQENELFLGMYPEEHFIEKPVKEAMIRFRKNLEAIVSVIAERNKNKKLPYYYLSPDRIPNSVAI
Outline: (§1)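 Peritoneal leukocytes elicited in male F344 rats by ip 6% glycogen, suspended in Ca/Mg-free HBSS (5 × 10⁶ cells/mL). Cells preincubated 5 min at 37 °C with compound or vehicle (0.1% DMSO/0.1% BSA), stimulated with A23187 (4 μM, 10 min, 37 °C), stopped with BW755C. LTB₄, TXB₂ and PGE₂ in supernatant by radioimmunoassay. Duplicate points; IC50 by probit analysis.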

[2] = molecular target: T2, Thromboxane-A synthase (Rattus norvegicus, UniProt P49430); assay: Inhibitory activity against the production of thromboxane B2 (TXB2) in glycogen-induced peritoneal cells of rat; assay type: functional; outline: as §1
T2 sequence (P49430 whole entry): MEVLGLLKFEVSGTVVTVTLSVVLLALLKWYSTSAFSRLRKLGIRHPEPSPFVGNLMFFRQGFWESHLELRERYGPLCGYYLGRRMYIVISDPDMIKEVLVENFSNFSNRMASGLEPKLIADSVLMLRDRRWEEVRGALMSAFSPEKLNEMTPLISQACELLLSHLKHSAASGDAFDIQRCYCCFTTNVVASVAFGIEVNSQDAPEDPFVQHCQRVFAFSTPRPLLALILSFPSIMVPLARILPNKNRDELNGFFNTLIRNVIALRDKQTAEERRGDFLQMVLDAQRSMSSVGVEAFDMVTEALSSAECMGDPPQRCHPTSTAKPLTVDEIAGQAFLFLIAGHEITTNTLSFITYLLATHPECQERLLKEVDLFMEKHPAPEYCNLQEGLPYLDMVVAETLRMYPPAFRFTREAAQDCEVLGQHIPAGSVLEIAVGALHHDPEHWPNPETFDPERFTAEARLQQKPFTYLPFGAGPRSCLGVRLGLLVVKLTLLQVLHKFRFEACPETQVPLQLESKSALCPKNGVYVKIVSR

[3] = test system: Rattus norvegicus; assay: Tested for the ability to decrease lesion area in the colon of the TNB/ethanol-induced chronic colitis rats at the dosage of 100 mg/kg/day; assay type: functional
Outline: (§2)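 TNB/ethanol colitis rats dosed orally (0.5% MC suspension) once daily for 11 days from day 3, killed day 14. Ethanol-only group as baseline. Colonic MPO activity measured; lesion area (mm²/colon) by stereomicroscope. % inhibition = [1 − (test − ethanol)/(control − ethanol)] × 100. Mean ± SEM.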

[4] = Tested for inhibitory activity against thromboxane B2 (TXB2) in human platelets
Outline: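 Washed human platelets (3 × 10⁸ cells/mL) in Tris-HCl-saline, pH 7.4, with 10 μM indomethacin. Preincubated 5 min at 25 °C with compound, PGH₂ (1 μg/mL) for 3 min at 25 °C, citrate/ethanol stop. TXB₂ in supernatant by radioimmunoassay. Duplicate points; IC50 by probit analysis.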

[5] = species: Homo sapiens; assay: Tested for inhibitory activity against the production of leukotriene B4 (LTB4) in human whole blood; assay type: functional, organism-based
Outline: (§3)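 Heparinized (10 U/mL) fresh blood from healthy volunteers, 0.4 mL aliquots, preincubated 5 min at 37 °C with compound or vehicle (0.1% DMSO/0.1% BSA). A23187 (40 μM) added for 20 min. LTB₄, TXB₂, PGE₂ in plasma by radioimmunoassay. Duplicate points; IC50 by probit analysis.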

[6] = species: Homo sapiens; assay: Tested for inhibitory activity against the production of prostaglandin E2 (PGE2) in human whole blood; assay type: functional, organism-based; outline: as §3
[7] = species: Homo sapiens; assay: Tested for inhibitory activity against the production of thromboxane B2 (TXB2) in human whole blood; assay type: functional, organism-based; outline: as §3
[8] = molecular target: T3, Thromboxane-A synthase (Homo sapiens, UniProt P24557); assay: Tested for inhibitory activity against thromboxane A2 (TXA2) synthetase in microsome of human platelets
T3 sequence (P24557 whole entry): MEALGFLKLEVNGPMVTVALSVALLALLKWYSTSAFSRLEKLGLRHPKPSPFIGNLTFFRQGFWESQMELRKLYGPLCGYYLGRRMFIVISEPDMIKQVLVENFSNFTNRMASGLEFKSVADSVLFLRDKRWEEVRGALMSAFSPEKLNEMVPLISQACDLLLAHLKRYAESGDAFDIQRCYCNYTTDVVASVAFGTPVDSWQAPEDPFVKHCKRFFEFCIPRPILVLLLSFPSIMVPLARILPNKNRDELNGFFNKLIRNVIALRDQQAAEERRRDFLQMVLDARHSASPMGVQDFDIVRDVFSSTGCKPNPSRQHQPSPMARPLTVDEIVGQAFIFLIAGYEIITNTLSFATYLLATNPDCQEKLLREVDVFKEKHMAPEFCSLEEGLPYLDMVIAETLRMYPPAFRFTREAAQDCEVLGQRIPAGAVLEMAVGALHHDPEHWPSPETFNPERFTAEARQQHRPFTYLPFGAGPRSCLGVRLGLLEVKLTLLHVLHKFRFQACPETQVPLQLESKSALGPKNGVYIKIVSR
Outline: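 Platelet microsome fraction (105000g) resuspended in 50 mM Tris-HCl-saline, pH 7.4, with 10 μM indomethacin. 20 μg protein preincubated 5 min at 25 °C with compound, PGH₂ (1 μg/mL) for 1 min at 25 °C, citric acid/ethanol stop. TXB₂ by radioimmunoassay. Duplicate points; IC50 by probit analysis.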

[9] = species: Homo sapiens; assay: Tested for inhibitory activity against leukotriene B4 (LTB4) in human neutrophils; assay type: functional, organism-based
Outline: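 Human blood neutrophils from heparinized blood (dextran sedimentation, Percoll gradient), 1 × 10⁶ cells/mL in Ca/Mg-free HBSS. Preincubated 5 min at 37 °C with compound or vehicle, A23187 (4 μM) for 10 min. LTB₄ in cell-free supernatant by radioimmunoassay. Duplicate points; IC50 by probit analysis.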

[10] = molecular target: T1, Polyunsaturated fatty acid 5-lipoxygenase; assay: Tested for inhibitory activity against 5-lipoxygenase in microsome of RBL-1 cells; assay type: cell-based
Outline: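 RBL-1 cells sonicated at 0 °C in 50 mM phosphate, pH 7.4, with 0.25 M sucrose and 1 mM EDTA. Homogenate preincubated 5 min at 37 °C with compound plus 2 mM glutathione, then arachidonic acid (0.2 mM) for 10 min at 37 °C. Formic acid stop, CHCl₃/MeOH extraction, 5-HETE by HPLC. Duplicate points; IC50 by probit analysis.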

[11] = molecular target: Cyclooxygenase (Rattus norvegicus); assay: Inhibitory activity against the production of prostaglandin E2 (PGE2) in glycogen-induced peritoneal cells of rat
[12] = Tested for the suppression ratio, the difference between the amount of LTB4 produced in the test groups and the control group at the dosage of 100 mg/kg; assay type: functional
Outline: (§4)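 Male F344 rats (9 weeks, fasted 2 days) given a single intracolonic dose of 30 mg TNB in 0.25 mL 50% ethanol. Day 7: one oral dose in 0.5% MC, or vehicle. Killed 6 h later; colon incubated with A23187 (2 μg/mL) in Tyrode, 15 min, 37 °C. Eicosanoids by radioimmunoassay. Suppression versus vehicle controls; mean ± SEM.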

[13] = Tested for the suppression ratio, the difference between the amount of PGE-2 produced in the test groups and the control group at the dosage of 100 mg/kg; assay type: functional; outline: as §4
[14] = Tested for the suppression ratio, the difference between the amount of TXB2 produced in the test groups and the control group at the dosage of 100 mg/kg; assay type: functional; outline: as §4
[15] = test system: Rattus norvegicus; assay: Tested for the ability to decrease lesion area in the colon of the TNB/ethanol-induced chronic colitis rats at the dosage of 500 mg/kg/day; assay type: functional; outline: as §2

Row | Structure (SMILES) | IC50 [1] [nM] | IC50 [2] [nM] | inhibition in vivo at 100 mg/kg/day [3] [%] | IC50 [11] [nM] | other results
1 | CCc1c(O)c(OC)c(Cc2cccnc2)c2nc(N)sc12 | 150 | 180 |  |  | 
2 | CCNc1nc2c(Cc3cccnc3)c(C)c(O)c(C)c2s1 | < 100 | 100 | 57 |  | IC50 [4]: 60 nM; IC50 [5]: 1100 nM; IC50 [6]: > 91000 nM; IC50 [7]: 560 nM; IC50 [8]: 10 nM; IC50 [9]: < 100 nM; IC50 [10]: 910 nM
3 | CCCNc1nc2c(Cc3cccnc3)c(C)c(O)c(C)c2s1.Cl.Cl | < 100 | 90 |  | > 100000 | 
4 | Cc1c(O)c(Cc2cccnc2)c2sc(N)nc2c1C.Cl.Cl | 250 | 5300 |  | > 100000 | 
5 | CCc1c(O)c(OC)c(Cc2cccnc2)c2nc(NC)sc12 | < 100 | 330 |  | > 100000 | 
6 | CNc1nc2c(Cc3cccnc3)c(C)c(O)c(C)c2s1 |  |  | 39 |  | IC50 [4]: 80 nM; IC50 [5]: 830 nM; IC50 [6]: > 90000 nM; IC50 [7]: 1100 nM; IC50 [8]: 9 nM; IC50 [10]: 230 nM
7 | CCNc1nc2c(C)c(C)c(O)c(Cc3cccnc3)c2s1 | < 100 | 2000 | 64 | > 100000 | IC50 [4]: 4300 nM; IC50 [5]: 500 nM; IC50 [6]: > 100000 nM; IC50 [7]: 34800 nM; IC50 [8]: 810 nM; Suppression ratio [12]: 89%; Suppression ratio [13]: 41%; Suppression ratio [14]: 53%; IC50 [10]: 270 nM
8 | O=C(O)c1cc(/N=N/c2ccc(S(=O)(=O)Nc3ccccn3)cc2)ccc1O [SULFASALAZINE] |  |  |  |  | inhibition in vivo at 500 mg/kg/day [15]: 16%
9 | Cc1c(O)c(C)c2sc(NCc3ccc(S(N)(=O)=O)cc3)nc2c1C |  |  |  |  | IC50 [4]: > 100000 nM; IC50 [5]: 24000 nM; IC50 [6]: > 100000 nM; IC50 [7]: 42000 nM; Suppression ratio [12]: 86%; Suppression ratio [13]: 0%; Suppression ratio [14]: 0%; IC50 [10]: 210 nM
10 | CCNc1nc2c(C)c(Cc3cccnc3)c(O)c(C)c2s1 | 230 | 650 | 48 | > 100000 | IC50 [4]: 2300 nM; IC50 [8]: 390 nM; Suppression ratio [12]: 83%; Suppression ratio [13]: 8%; Suppression ratio [14]: 67%
11 | Cc1cc(O)c(C)c2sc(NCc3cccnc3)nc12 | < 100 | 4400 | 71 |  | 
12 | Cc1c(O)c2ccccc2c2nc(NCc3cccnc3)sc12 | 1600 | 4000 |  | 5500 | 
13 | Oc1cc(-c2ccccc2)c2nc(NCc3cccnc3)sc2c1 | 7000 | 1400 |  | 9600 | 
14 | COc1cc2nc(NCc3cccnc3)sc2c(OC)c1O | 90 | 5500 |  |  | 
15 | Cc1c(O)c(C)c2sc(N)nc2c1Cc1cccnc1 | 190 | 2 |  |  | 
16 | CNc1nc2c(Cc3cccnc3)c(OC)c(O)c(C)c2s1 | 170 | 1300 |  |  | 
17 | COc1c(O)c(C)c2sc(N)nc2c1Cc1cccnc1.Cl.Cl | 170 | 110 |  | > 100000 | 
18 | CNc1nc2c(C)c(Cc3cccnc3)c(O)c(C)c2s1.Cl.Cl | 300 | < 100 |  | > 100000 | 
19 | Cc1c(O)c(C)c2sc(NCc3cccnc3)nc2c1C | < 100 | 2000 | 81 |  | 

Reference: ChEMBL document CHEMBL1127462, “Novel dual inhibitors of 5-lipoxygenase and thromboxane A2 synthetase: synthesis and structure-activity relationships of 3-pyridylmethyl-substituted 2-amino-6-hydroxybenzothiazole derivatives” (J Med Chem, 1994)
